For series [1], the target named is T1, Neutrophil elastase (Homo sapiens) (UniProt P08246).
T1 sequence (whole entry): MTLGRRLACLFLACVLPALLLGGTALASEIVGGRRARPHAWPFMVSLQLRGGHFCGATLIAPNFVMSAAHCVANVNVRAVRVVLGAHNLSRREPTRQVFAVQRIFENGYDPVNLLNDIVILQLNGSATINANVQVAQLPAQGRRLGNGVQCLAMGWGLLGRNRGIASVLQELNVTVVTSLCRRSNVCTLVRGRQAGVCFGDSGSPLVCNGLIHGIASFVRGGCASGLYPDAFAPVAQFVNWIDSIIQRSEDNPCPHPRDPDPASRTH

Series [2] concerns Cricetinae gen. sp. Kind of series: Compound was evaluated in vivo for inhibition of HLE-induced hemorrhage in hamster lung at 200 microg 3h after administration prior to HLE. It counts as functional, Cricetulus griseus. The essentials:
(§1)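 Hamster duration protocol: 200 μg/animal given intratracheally 60, 120, 180 or 240 min before IT HLE instillation; hemorrhage scored after 3 h as hemoglobin (414 nm) in saline lung lavage, relative to vehicle-treated animals; three animals per point. T50 taken as time at which 50% inhibition is still obtained.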

Series [3] is described as follows: Half-life value of the compound. It counts as ADME. The gist of the method: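 Chemical stability: compound dissolved at 1 mg/mL in 0.5 M MOPS, pH 8.0, held at 25 °C in capped vial; aliquots quenched in 2% aqueous TFA and analysed by reverse-phase HPLC over one to two half-lives. Peak areas fit to first-order decay F(t)=A/2^(t/t1/2) to give t1/2.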
The test system of series [4] is Cricetinae gen. sp. Briefly: Compound was evaluated in vivo for inhibition of HLE-induced hemorrhage in hamster lung at 200 microg 2 hr after administration prior to HLE. It counts as functional, Cricetulus griseus. The essentials: as §1
The subject of series [5] is Cricetinae gen. sp. Kind of series: Compound was evaluated in vivo for inhibition of HLE-induced hemorrhage in hamster lung at 200 microg 4 hr after administration prior to HLE. It is filed as functional, Cricetulus griseus. The gist of the method:
as §1

In series [6] the test system is Cricetinae gen. sp. Kind of series: Compound was evaluated in vivo for inhibition of HLE-induced hemorrhage in hamster lung at 200 microg 1 hr after administration prior to HLE. It is filed as functional, Cricetulus griseus. The gist of the method:
as §1

For series [7], the system named is Cricetinae gen. sp. Briefly: Compound was evaluated in vivo for inhibition of HLE-induced hemorrhage in hamster lung at 10 microg, 30 min after administration prior to HLE. It is filed as functional, Cricetulus griseus. The gist of the method: (§2)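 Hamster, intratracheal dosing of compound (per animal) 30 min before IT instillation of 50 μg HLE (50 units in Experimental); hemorrhage read 3 h later: lungs lavaged with saline, hemoglobin in lavage measured at 414 nm. Percent inhibition from drug-treated vs vehicle-treated hemorrhage; three animals per dose and time. Titration at 100, 30, 10, 3 μg/animal gives ED50.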

Series [8] relates to Cricetinae gen. sp. Briefly: Compound was evaluated in vivo for inhibition of HLE-induced hemorrhage in hamster lung at 100 microg, 30 min after administration prior to HLE. It counts as functional, Cricetulus griseus. The gist of the method: as §2
Series [9] has as its system Cricetinae gen. sp. Briefly: Compound was evaluated in vivo for inhibition of HLE-induced hemorrhage in hamster lung at 30 microg, 30 min after administration prior to HLE. It counts as functional, Cricetulus griseus. The gist of the method: as §2
Series [10] relates to Cricetinae gen. sp. Kind of series: Compound was evaluated in vivo for inhibition of HLE-induced hemorrhage in hamster lung at 10microg, 30 min after administration prior to HLE. It counts as functional, Cricetulus griseus. The essentials: as §2
The test system of series [11] is Cricetinae gen. sp. Kind of series: Compound was evaluated in vivo for inhibition of HLE-induced hemorrhage in hamster lung at 30microg, 30 min after administration prior to HLE. It is filed as functional, Cricetulus griseus. The gist of the method:
as §2

For series [12], the system named is Cricetinae gen. sp. Briefly: Compound was evaluated in vivo for inhibition of HLE-induced hemorrhage in hamster lung at 200 microg, 2 hr after administration prior to HLE. It is filed as functional, Cricetulus griseus. The gist of the method:
as §1

In series [13] the test system is Cricetinae gen. sp. Briefly: Compound was evaluated in vivo for inhibition of HLE-induced hemorrhage in hamster lung at 30 ug 30 min after administration prior to HLE. It counts as functional, Cricetulus griseus. The essentials:
as §2

Series [14] relates to Cricetinae gen. sp. Briefly: Compound was evaluated in vivo for inhibition of HLE-induced hemorrhage in hamster lung at 100 microg 30 min after administration prior to HLE. It counts as functional, Cricetulus griseus. The gist of the method: as §2
Series [15] deals with Cricetinae gen. sp. Kind of series: Compound was evaluated in vivo for inhibition of HLE-induced hemorrhage in hamster lung at 10 ug 30 min after administration prior to HLE. It is filed as functional, Cricetulus griseus. The essentials:
as §2

The subject of series [16] is Cricetinae gen. sp. Briefly: Compound was evaluated in vivo for inhibition of HLE-induced hemorrhage in hamster lung at 200 microg, 3h after administration prior to HLE. It counts as functional, Cricetulus griseus. The gist of the method: as §1
Series [17] has as its target T2, Neutrophil elastase (Homo sapiens, UniProt P08246).
T2 sequence (P08246 whole entry): T1 sequence (whole entry)
Kind of series: In vitro inhibitory activity against human leukocyte elastase.

The subject of series [18] is Cricetinae gen. sp. Kind of series: Inhibitory activity against Human Leukocyte Elastase by Lung Hemorrhage assay ( at 200 ug/animal). It counts as functional, Cricetulus griseus. The gist of the method:
as §1

Series [19] has as its target T2, Neutrophil elastase. Briefly: Inhibitory activity against Human Leukocyte Elastase.
In series [20] the test system is Cricetinae gen. sp. Briefly: Inhibitory activity against Human Leukocyte Elastase by Lung Hemorrhage assay (Effective dose at 15 microg). It counts as functional, Cricetulus griseus.
The test system of series [21] is Cricetinae gen. sp. Kind of series: Inhibitory activity against Human Leukocyte Elastase by Lung Hemorrhage assay (at 30 min). It is filed as functional, Cricetulus griseus. The gist of the method: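 Hamster, intratracheal: test compound 100 μg/animal given 30 min before IT instillation of HLE (50 μg; text also says 50 units). Hemorrhage read 3 h after HLE: lungs lavaged with saline, hemoglobin measured at 414 nm. Percent inhibition from hemorrhage in drug-treated vs vehicle-treated animals; mean of three animals per dose and time.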

In series [22] the test system is Cricetinae gen. sp. Kind of series: Compound was evaluated in vivo for inhibition of HLE-induced hemorrhage in hamster lung at 100 microg, 30 min after administration. It counts as functional, Cricetulus griseus. The essentials: as §2

pIC50, pKi: −log10 of the molar value.

With `CO[C@H]1C(=O)N2C(C(=O)N3CCC(O)C3)=C(COC(C)=O)CS(=O)(=O)[C@H]12` (stereo partly drawn), in series [1], the k obs / 1 turned out to be 12000 M⁻¹ s⁻¹.
As for `CO[C@H]1C(=O)N2C(C(=O)N(C)CCC(=O)O)=C(COC(C)=O)CS(=O)(=O)[C@H]12`, in series [1], the k obs / 1 came to 500 M⁻¹ s⁻¹. In addition, the Inhibition (as a rule, the relative decrease from the control value, in per cent) is listed as -1% in [2], 39% in series [4], 33% in series [5] and 80% in series [6]. Besides, the half-life (usually how long it takes for the measured level to halve) in series [3] is 24 h.
`CO[C@H]1C(=O)N2C(C(=O)N(C)[C@H](C)C(=O)O)=C(COC(C)=O)CS(=O)(=O)[C@H]12`: the figures for the Inhibition in [7], in [8] and in series [9] were 29%, 97% and 90%, respectively. The compound further returned a k obs / 1 in series [1] of 900 M⁻¹ s⁻¹.
Turning to `CO[C@H]1C(=O)N2C(C(=O)N(C)CC(=O)O)=C(COC(=O)NCc3ccccc3)CS(=O)(=O)[C@H]12`, the figures for the Inhibition in [10], in series [8] and in [11] were 27%, 91% and 93%, respectively. The k obs / 1 in [1] turned out to be 600 M⁻¹ s⁻¹.
The compound `CO[C@H]1C(=O)N2C(C(=O)N3CCCC3)=C(COC(C)=O)CS(=O)(=O)[C@H]12` gave a k obs / 1 in series [1] of 27000 M⁻¹ s⁻¹. In series [3], this compound gave a half-life of 16 h.
Take `CO[C@H]1C(=O)N2C(C(=O)N3CCC(C(=O)O)C3)=C(COC(C)=O)CS(=O)(=O)[C@H]12` (stereo partly drawn): the k obs / 1 in [1] is 1900 M⁻¹ s⁻¹.
For `CO[C@H]1C(=O)N2C(C(=O)N(C)CC(=O)OC(C)(C)C)=C(CSc3nc(=O)c(=O)[nH]n3C)CS(=O)(=O)[C@H]12`, the Inhibition in [12] is 84%; in [13] it was 94%; in series [14] it was 98%; in series [15], 65%; in series [16] it was 38%; in series [6], 89%. Besides, the k obs / 1 in series [1] worked out at 19300 M⁻¹ s⁻¹.
In the case of `CO[C@H]1C(=O)N2C(C(=O)N(C)CC(=O)O)=C(COC(C)=O)C(C)S(=O)(=O)[C@H]12` (stereo partly drawn), the k obs / 1 in [1] was 1400 M⁻¹ s⁻¹. The compound also gave a half-life in series [3] of 8 h.
In the case of `CO[C@H]1C(=O)N2C(C(=O)N(CC(=O)O)Cc3ccccc3)=C(COC(C)=O)CS(=O)(=O)[C@H]12`, the pKi (as a rule, the negative decadic logarithm of the Ki, by convention in mol/L) in series [17] was 5.21. In addition, the Inhibition in [8] is listed as 42%; in series [11], 30%.
For the compound `CO[C@H]1C(=O)N2C(C(=O)N(C)CCC(=O)O)=C(CSc3nc(=O)c(=O)[nH]n3C)CS(=O)(=O)[C@H]12`, the Inhibition was 74% in series [13]; 96% in series [14]; 46% in series [2]; 87% in series [4]; 45% in [15]; -23% in series [5]. The Inhibition in series [6] came to 95%. This compound also had a k obs / 1 in series [1] of 1000 M⁻¹ s⁻¹.
For the compound `CO[C@H]1C(=O)N2C(C(=O)N(C)CC(=O)N(C)CCC(=O)O)=C(COC(C)=O)CS(=O)(=O)[C@H]12`, the Inhibition in series [10] is 35%; in series [8], 86%; in series [11], 77%. This compound had a k obs / 1 in series [1] of 700 M⁻¹ s⁻¹.
On to `CO[C@H]1C(=O)N2C(C(=O)N3CCCC3)=C(CSc3nc(=O)c(=O)[nH]n3C)CS(=O)(=O)[C@H]12`, for which, in [18], the T50 is 240 min. The Inhibition in [13] is reported as 60%; in series [14] it was 95%; in series [2] it was 64%; in series [4], 87%; in series [15], 30%; in [5], 50%. Besides, in [6], the Inhibition is reported as 88%. For the same compound, the k obs / 1 in [1] is 13400 M⁻¹ s⁻¹. Further, the pIC50 (as a rule, the negative decadic logarithm of the IC50, by convention in mol/L) in series [19] is 5.70. In series [3], the half-life was 20 h. For the same compound, the values for the ED50 in series [20] and in series [21] were 30 µg and 20 µg, respectively.
As for `CO[C@H]1C(=O)N2C(C(=O)N3CCOCC3)=C(COC(C)=O)CS(=O)(=O)[C@H]12`, the k obs / 1 in series [1] came to 35200 M⁻¹ s⁻¹. This compound gave a half-life in series [3] of 13 h. Also, the Inhibition in series [22] is recorded as -21%.

These data come from ChEMBL document CHEMBL1125311, “Inhibition of human leukocyte elastase. 4. Selection of a substituted cephalosporin (L-658,758) as a topical aerosol” (J Med Chem, 1992).
